Measured values taken from ChEMBL document CHEMBL5724801, “EUbOPEN Chemogenomics Library - Multiplex” (2024).
Where “and” joins values, the source holds several entries; their conditions need not be identical. Identical values can stand only once.

Tested on: Fibroblast
Test: Multiplex assay against human fibroblast
Type: toxicity, cell-based
Outline: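 Hoechst33342, BioTracker Green Microtubule Cytoskeleton Dye, MitoTracker Red and Annexin V Alexa Fluor 680 were added to live cells at seeding, and imaging on a CQ1 microscope at 37°C and 5% CO2 followed compound addition. Gating by CellPathfinder machine learning separated cells into Hoechst high-intensity objects or normal cells, then normal cells into healthy, pyknosed or fragmented nuclei, then pyknosed cells into mitotic or apoptotic. Per cents of healthy-nucleus cells are reported for the tubulin, mitochondrial-mass and membrane-permeability phenotypes.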

[1] = 12 h, 1 µM, compound concentration 1 uM
[2] = 12 h, 10 µM, compound concentration 10 uM
[3] = 24 h, 1 µM, compound concentration 1 uM
[4] = 24 h, 10 µM, compound concentration 10 uM
[5] = 48 h, 1 µM, compound concentration 1 uM
[6] = 48 h, 10 µM, compound concentration 10 uM

COC(c1ccccc1)(c1ccccc1)[C@H](Oc1nc(C)cc(C)n1)C(=O)O [AMBRISENTAN]
Population Apoptotic (%) [1]: 68% and 30%
Population Fragmented Nuclei (%) [1]: 13% and 18%
Population Healthy Nuclei (%) [1]: 66% and 56%
Population Hoechst High Intensity Objects (%) [1]: 1% and 4%
Population Membrane Permeable-Phenotype (%) [1]: 0% and 1%
Population Mitochondria Different-Phenotype (%) [1]: 4% and 6%
Population Mitotic Cells (%) [1]: 31% and 69%
Population Normal (%) [1]: 98% and 95%
Population Pyknosed Nuclei (%) [1]: 19% and 25%
Population Tubulin-Different-Phenotype (%) [1]: 29% and 37%
Total Cell Count [1]: 97 and 163
Population Apoptotic (%) [2]: 56% and 33%
Population Healthy Nuclei (%) [2]: 70% and 25%
Population Hoechst High Intensity Objects (%) [2]: 5% and 4%
Population Membrane Permeable-Phenotype (%) [2]: 0% and 5%
Population Mitochondria Different-Phenotype (%) [2]: 11% and 0%
Population Mitotic Cells (%) [2]: 43% and 66%
Population Normal (%) [2]: 94% and 95%
Population Pyknosed Nuclei (%) [2]: 21% and 34%
Population Tubulin-Different-Phenotype (%) [2]: 25% and 35%
Total Cell Count [2]: 145 and 82
Population Apoptotic (%) [3]: 62% and 34%
Population Fragmented Nuclei (%) [3]: 15% and 14%
Population Healthy Nuclei (%) [3]: 67% and 62%
Population Hoechst High Intensity Objects (%) [3]: 2% and 5%
Population Membrane Permeable-Phenotype (%) [3]: 0% and 3%
Population Mitochondria Different-Phenotype (%) [3]: 4% and 3%
Population Mitotic Cells (%) [3]: 37% and 65%
Population Normal (%) [3]: 97% and 94%
Population Pyknosed Nuclei (%) [3]: 17% and 23%
Population Tubulin-Different-Phenotype (%) [3]: 38%
Total Cell Count [3]: 95 and 158
Population Apoptotic (%) [4]: 69% and 27%
Population Healthy Nuclei (%) [4]: 68% and 27%
Population Hoechst High Intensity Objects (%) [4]: 7% and 5%
Population Membrane Permeable-Phenotype (%) [4]: 0% and 5%
Population Mitochondria Different-Phenotype (%) [4]: 11% and 10%
Population Mitotic Cells (%) [4]: 30% and 72%
Population Normal (%) [4]: 92% and 94%
Population Pyknosed Nuclei (%) [4]: 18% and 26%
Population Tubulin-Different-Phenotype (%) [4]: 29% and 36%
Total Cell Count [4]: 149 and 73
Population Apoptotic (%) [5]: 60% and 61%
Population Fragmented Nuclei (%) [5]: 19% and 24%
Population Healthy Nuclei (%) [5]: 64% and 54%
Population Hoechst High Intensity Objects (%) [5]: 4% and 0%
Population Membrane Permeable-Phenotype (%) [5]: 1% and 4%
Population Mitochondria Different-Phenotype (%) [5]: 5% and 10%
Population Mitotic Cells (%) [5]: 40% and 38%
Population Normal (%) [5]: 95% and 99%
Population Pyknosed Nuclei (%) [5]: 16% and 20%
Population Tubulin-Different-Phenotype (%) [5]: 28% and 42%
Total Cell Count [5]: 93 and 154
Population Apoptotic (%) [6]: 61% and 71%
Population Healthy Nuclei (%) [6]: 71% and 31%
Population Hoechst High Intensity Objects (%) [6]: 7% and 3%
Population Membrane Permeable-Phenotype (%) [6]: 1% and 0%
Population Mitochondria Different-Phenotype (%) [6]: 10% and 0%
Population Mitotic Cells (%) [6]: 38% and 28%
Population Normal (%) [6]: 92% and 96%
Population Pyknosed Nuclei (%) [6]: 13% and 18%
Population Tubulin-Different-Phenotype (%) [6]: 34% and 62%
Total Cell Count [6]: 145 and 79

CCc1cc2cc(NS(=O)(=O)c3ccc(C#N)cc3)ccc2n(CC)c1=O
Population Apoptotic (%) [1]: 42%
Population Fragmented Nuclei (%) [1]: 16% and 27%
Population Healthy Nuclei (%) [1]: 64% and 40%
Population Hoechst High Intensity Objects (%) [1]: 1% and 6%
Population Membrane Permeable-Phenotype (%) [1]: 1% and 9%
Population Mitochondria Different-Phenotype (%) [1]: 3% and 7%
Population Mitotic Cells (%) [1]: 57%
Population Normal (%) [1]: 98% and 93%
Population Pyknosed Nuclei (%) [1]: 18% and 32%
Population Tubulin-Different-Phenotype (%) [1]: 24% and 39%
Total Cell Count [1]: 157 and 173
Population Apoptotic (%) [2]: 42% and 18%
Population Fragmented Nuclei (%) [2]: 18% and 19%
Population Healthy Nuclei (%) [2]: 54% and 43%
Population Hoechst High Intensity Objects (%) [2]: 1% and 5%
Population Mitochondria Different-Phenotype (%) [2]: 5% and 6%
Population Mitotic Cells (%) [2]: 57% and 81%
Population Normal (%) [2]: 98% and 94%
Population Pyknosed Nuclei (%) [2]: 26% and 37%
Population Tubulin-Different-Phenotype (%) [2]: 65% and 74%
Total Cell Count [2]: 133 and 153
Population Apoptotic (%) [3]: 53% and 43%
Population Fragmented Nuclei (%) [3]: 19% and 26%
Population Healthy Nuclei (%) [3]: 63% and 48%
Population Hoechst High Intensity Objects (%) [3]: 5% and 6%
Population Membrane Permeable-Phenotype (%) [3]: 1% and 9%
Population Mitochondria Different-Phenotype (%) [3]: 4% and 8%
Population Mitotic Cells (%) [3]: 46% and 56%
Population Normal (%) [3]: 94% and 93%
Population Pyknosed Nuclei (%) [3]: 17% and 25%
Population Tubulin-Different-Phenotype (%) [3]: 26% and 51%
Total Cell Count [3]: 157 and 164
Population Apoptotic (%) [4]: 50% and 32%
Population Fragmented Nuclei (%) [4]: 19% and 22%
Population Healthy Nuclei (%) [4]: 58% and 38%
Population Hoechst High Intensity Objects (%) [4]: 2% and 9%
Population Membrane Permeable-Phenotype (%) [4]: 1% and 6%
Population Mitochondria Different-Phenotype (%) [4]: 6% and 12%
Population Mitotic Cells (%) [4]: 50% and 67%
Population Normal (%) [4]: 97% and 90%
Population Pyknosed Nuclei (%) [4]: 22% and 39%
Population Tubulin-Different-Phenotype (%) [4]: 59% and 72%
Total Cell Count [4]: 130 and 145
Population Apoptotic (%) [5]: 52% and 37%
Population Fragmented Nuclei (%) [5]: 24% and 33%
Population Healthy Nuclei (%) [5]: 59% and 50%
Population Hoechst High Intensity Objects (%) [5]: 3% and 5%
Population Membrane Permeable-Phenotype (%) [5]: 0% and 12%
Population Mitochondria Different-Phenotype (%) [5]: 4% and 8%
Population Mitotic Cells (%) [5]: 47% and 62%
Population Normal (%) [5]: 96% and 94%
Population Pyknosed Nuclei (%) [5]: 15% and 16%
Population Tubulin-Different-Phenotype (%) [5]: 27% and 60%
Total Cell Count [5]: 150 and 156
Population Apoptotic (%) [6]: 60%
Population Fragmented Nuclei (%) [6]: 17% and 30%
Population Healthy Nuclei (%) [6]: 62% and 48%
Population Hoechst High Intensity Objects (%) [6]: 1% and 7%
Population Mitochondria Different-Phenotype (%) [6]: 12% and 7%
Population Mitotic Cells (%) [6]: 40% and 39%
Population Normal (%) [6]: 98% and 92%
Population Pyknosed Nuclei (%) [6]: 19% and 20%
Population Tubulin-Different-Phenotype (%) [6]: 61% and 69%
Total Cell Count [6]: 129 and 145
